Results reported in ChEMBL document CHEMBL4813982, “Novel pyrazolo[4,3-d]pyrimidine microtubule targeting agents (MTAs): Synthesis, structure-activity relationship, in vitro and in vivo evaluation as antitumor agents” (Bioorg Med Chem Lett, 2021).
Active and inactive are the calls of the source. No cut-off for these calls is given here.

Key:
Tubulin (Homo sapiens) [1] = biological target: T1, Tubulin (Homo sapiens) (UniProt P68371+Q9H4B7+P0DPH7+P68366+Q13509+Q71U36+P04350+Q3ZCM7+P07437+P68363+Q9BQE3+Q6PEY2+Q13885+Q9BVA1+Q9BUF5); experiment: Inhibition of [3H]colchicine binding to tubulin (unknown origin) at 0.5 uM relative to control; format: protein-complex assay
Tubulin (Homo sapiens) [2] = biological target: T1, Tubulin (Homo sapiens); experiment: Inhibition of [3H]colchicine binding to tubulin (unknown origin) at 5 uM relative to control; format: protein-complex assay
Tubulin = experiment: Inhibition of tubulin assembly (unknown origin); format: protein-complex assay, Homo sapiens
[3] = Resistance ratio of IC50 for antiproliferative activity against human NCI/ADR-RES cells expressing Pgp to IC50 for antiproliferative activity against human OVCAR-8 cells; format: functional
In short: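 Resistance ratio: IC50 in Pgp-overexpressing NCI/ADR-RES cells divided by IC50 in parental OVCAR-8 cells.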

NCI/ADR-RES = experiment: Antiproliferative activity against human NCI/ADR-RES cells overexpressing Pgp; format: functional, cell-based
OVCAR-8 = experiment: Antiproliferative activity against human OVCAR-8 cells; format: functional, cell-based
MCF7 [4] = experiment: Antiproliferative activity against human MCF7 cells; format: functional, cell-based
MCF7 [5] = experiment: Antiproliferative activity against human MCF7 cells expressing TUBB3; format: functional, cell-based
MCF7 [6] = experiment: Antitumor activity against human MCF7 cells expressing TUBB3 xenografted in athymic mouse assessed as reduction in tumor growth at 10 mg/kg administered twice in a week; format: functional, organism-based
[7] = Toxicity in athymic mouse xenografted with human MCF7 cells expressing TUBB3 assessed as effect on body weight at 10 mg/kg administered twice in a week; format: organism-based; conditions: in vivo

Row | inhibition (Tubulin (Homo sapiens) [1]) | inhibition (Tubulin (Homo sapiens) [2]) | IC50 (Tubulin) | IC50 (OVCAR-8) | EC50 (MCF7 [4]) | EC50 (MCF7 [5]) | SMILES | Ratio IC50 [3] | IC50 (NCI/ADR-RES) | TGI (MCF7 [6]) | Activity [7]
1 | 73% | 92% | 480 nM |  |  |  | COc1ccc(N(C)c2nc(C)nc3c(Cc4ccccc4)cn(C)c23)cc1 |  |  |  | 
2 |  |  |  | 5.3 nM | 194 nM | 2070 nM | CC(=O)O[C@H]1C(=O)[C@@]2(C)[C@H]([C@H](OC(=O)c3ccccc3)[C@]3(O)C[C@H](OC(=O)[C@H](O)[C@@H](NC(=O)c4ccccc4)c4ccccc4)C(C)=C1C3(C)C)[C@]1(OC(C)=O)CO[C@@H]1C[C@@H]2O [PACLITAXEL] |  |  | Active | Toxic
3 | 64% | 93% | 820 nM | 31 nM |  |  | CSc1ccc(N(C)c2nc(Cl)nc3cnn(C)c23)cc1 | 0.54 | 17 nM |  | 
4 | 68% | 94% | 420 nM | 17 nM |  |  | COc1ccc2c(c1)CCCN2c1nc(Cl)nc2cnn(C)c12 | 0.47 | 8 nM |  | 

Second part, the molecule before the results:

Row | SMILES | inhibition (Tubulin (Homo sapiens) [1]) | inhibition (Tubulin (Homo sapiens) [2]) | IC50 (Tubulin) | IC50 (OVCAR-8) | EC50 (MCF7 [4]) | EC50 (MCF7 [5]) | Ratio IC50 [3] | IC50 (NCI/ADR-RES) | TGI (MCF7 [6]) | Activity [7]
5 | CN(c1ccc(OC(F)(F)F)cc1)c1nc(Cl)nc2cnn(C)c12 |  | 64% | 2900 nM | 880 nM |  |  | 0.83 | 730 nM |  | 
6 | CC(C)Oc1ccc(N(C)c2nc(Cl)nc3cnn(C)c23)cc1 |  | 85% | 1100 nM | 49 nM |  |  | 0.89 | 44 nM |  | 
7 | COc1ccc(N(C)c2nc(C)nc3c(Cc4ccccc4)c[nH]c23)cc1 |  |  | 21000 nM |  |  |  |  |  |  | 
8 | COc1ccc(N(C)c2nc(C)nc3cc[nH]c23)cc1 |  | 60% | 10000 nM |  |  |  |  |  |  | 
